Data reported in ChEMBL document CHEMBL1140136, “Structural modifications of N-(1,2,3,4-tetrahydronaphthalen-1-yl)-4-aryl-1-piperazinehexanamides: influence on lipophilicity and 5-HT7 receptor activity. Part III” (J Med Chem, 2008).
Active and inactive are the calls of the source. The rule behind the calls is not given here.

Assays:
[1] = biological target: T1, 5-hydroxytryptamine receptor 1A (Homo sapiens, UniProt P08908); experiment: Displacement of [3H]8-OH-DPAT from human cloned 5HT1A receptor expressed in HEK293 cells; format: cell-based
T1 sequence (P08908 whole entry): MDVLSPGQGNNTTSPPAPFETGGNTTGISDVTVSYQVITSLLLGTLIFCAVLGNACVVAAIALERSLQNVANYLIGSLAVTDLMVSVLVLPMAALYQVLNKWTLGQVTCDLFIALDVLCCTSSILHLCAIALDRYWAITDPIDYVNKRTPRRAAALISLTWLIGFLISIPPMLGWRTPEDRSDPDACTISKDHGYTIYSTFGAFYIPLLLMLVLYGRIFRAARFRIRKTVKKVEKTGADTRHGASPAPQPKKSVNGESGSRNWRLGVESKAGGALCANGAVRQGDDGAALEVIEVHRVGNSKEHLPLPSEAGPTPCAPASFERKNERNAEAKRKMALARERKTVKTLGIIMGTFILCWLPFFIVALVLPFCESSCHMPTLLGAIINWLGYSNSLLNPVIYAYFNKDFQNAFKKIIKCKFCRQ
Outline: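 Membranes (40 µg) from HEK-293 cells stably expressing human 5-HT1A, with 1.0 nM [3H]-8-OH-DPAT and compound (0.1 nM-10 µM). Incubated 120 min at 37 °C in 50 mM Tris-HCl pH 7.4, 5 mM MgSO4, then filtered. Nonspecific binding with 10 µM 5-HT. Ki by nonlinear fit and Cheng-Prusoff; three experiments in triplicate.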

[2] = biological target: 5-hydroxytryptamine receptor 7 (Rattus norvegicus, UniProt P32305); experiment: Displacement of [3H]LSD from rat cloned 5HT7 receptor expressed in HEK293 cells; format: cell-based
Sequence of 5-hydroxytryptamine receptor 7 (Rattus norvegicus, UniProt P32305) (P32305 whole entry): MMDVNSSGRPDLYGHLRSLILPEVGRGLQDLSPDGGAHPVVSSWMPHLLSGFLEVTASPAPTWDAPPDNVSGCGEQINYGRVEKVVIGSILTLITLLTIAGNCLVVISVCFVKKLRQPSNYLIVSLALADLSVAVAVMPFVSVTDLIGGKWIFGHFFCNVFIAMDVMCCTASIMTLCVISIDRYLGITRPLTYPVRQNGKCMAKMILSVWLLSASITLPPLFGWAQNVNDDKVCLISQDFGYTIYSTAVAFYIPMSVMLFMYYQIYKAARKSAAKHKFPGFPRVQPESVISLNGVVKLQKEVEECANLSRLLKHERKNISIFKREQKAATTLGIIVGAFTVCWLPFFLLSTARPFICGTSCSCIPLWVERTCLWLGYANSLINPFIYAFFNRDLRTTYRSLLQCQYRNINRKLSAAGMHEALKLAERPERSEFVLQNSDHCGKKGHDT
Outline: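 Rat recombinant 5-HT7 membranes (30 µg) from HEK-293 cells, with 2.5 nM [3H]-LSD and 6-9 compound concentrations. Incubated 60 min at 37 °C in 50 mM Tris, 10 mM MgCl2, 0.5 mM EDTA, pH 7.4, then filtered. Nonspecific binding with 10 µM 5-CT. Ki via Cheng-Prusoff; three experiments in triplicate.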

D(2) dopamine receptor = D(2) dopamine receptor (Homo sapiens, UniProt P14416); experiment: Displacement of [3H]spiroperidol from human cloned dopamine D2L receptor expressed in rat C6 cells; format: cell-based
Sequence of D(2) dopamine receptor (P14416 whole entry): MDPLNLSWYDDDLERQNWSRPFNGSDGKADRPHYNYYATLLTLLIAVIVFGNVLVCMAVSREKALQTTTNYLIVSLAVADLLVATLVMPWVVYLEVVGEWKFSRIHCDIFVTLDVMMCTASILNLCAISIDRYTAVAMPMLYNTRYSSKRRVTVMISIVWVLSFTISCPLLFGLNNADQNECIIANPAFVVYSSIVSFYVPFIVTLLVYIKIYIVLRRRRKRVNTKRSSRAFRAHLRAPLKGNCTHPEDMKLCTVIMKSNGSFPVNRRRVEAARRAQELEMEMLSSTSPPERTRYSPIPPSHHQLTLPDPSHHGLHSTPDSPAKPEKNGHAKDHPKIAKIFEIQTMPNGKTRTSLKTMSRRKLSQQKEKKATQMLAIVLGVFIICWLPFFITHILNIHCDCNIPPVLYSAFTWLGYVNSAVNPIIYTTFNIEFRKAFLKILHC

[3] = Selectivity for rat cloned 5HT7 over human cloned dopamine D2
[4] = Selectivity for rat cloned 5HT7 over human cloned 5HT1A
[5] = biological target: 5-hydroxytryptamine receptor 7 (Cavia porcellus) (UniProt P50407); experiment: Agonist activity at 5HT7 receptor assessed as relaxation of substance P-induced Dunkin-Hartley guinea pig ileum contraction relative to 5-carboxamidotryptamine; format: functional, tissue-based; design: scale not given: the % may be the effect or the level left
Sequence of 5-hydroxytryptamine receptor 7 (Cavia porcellus) (P50407 whole entry): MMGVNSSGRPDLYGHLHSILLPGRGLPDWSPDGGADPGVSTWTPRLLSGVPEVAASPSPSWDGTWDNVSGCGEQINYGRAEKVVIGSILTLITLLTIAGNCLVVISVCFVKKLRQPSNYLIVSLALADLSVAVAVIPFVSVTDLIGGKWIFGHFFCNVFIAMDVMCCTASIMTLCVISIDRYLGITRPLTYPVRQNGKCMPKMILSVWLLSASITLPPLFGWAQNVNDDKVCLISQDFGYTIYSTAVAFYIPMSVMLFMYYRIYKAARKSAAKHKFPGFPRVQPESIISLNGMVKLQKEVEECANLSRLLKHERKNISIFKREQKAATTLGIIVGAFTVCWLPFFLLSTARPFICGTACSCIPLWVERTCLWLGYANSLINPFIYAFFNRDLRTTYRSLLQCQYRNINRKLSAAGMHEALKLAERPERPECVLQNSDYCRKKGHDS
Outline: (§1)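 Male Dunkin-Hartley guinea pigs (300-350 g); 3 cm proximal ileum segments were held under 1.0 g tension in Krebs-Henseleit at 37 °C, gassed with 95% O2/5% CO2. The bath contained 1 µM atropine, ketanserin and pyrilamine. Compound (0.001-10 µM) or the 5-CT reference was added 5 min before 100 nM substance P, giving noncumulative curves. Read-out was % reduction of contraction height; EC50 by nonlinear fitting.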

[6] = biological target: T2, 5-hydroxytryptamine receptor 7 (Cavia porcellus, UniProt P50407); experiment: Agonist activity at 5HT7 receptor assessed as relaxation of substance P-induced Dunkin-Hartley guinea pig ileum contraction; format: functional, tissue-based; outline: as §1
T2 sequence (P50407 whole entry): as above

[7] = biological target: T2, 5-hydroxytryptamine receptor 7; experiment: Antagonist activity at 5HT7 receptor assessed as inhibition of N-(4-Cyanophenylmethyl)-4-(2-diphenyl)-1-piperazinehexanamide mediated relaxation of substance P-induced Dunkin-Hartley guinea pig ileum contraction; format: functional, tissue-based; conditions: read-out: pA2 (converted)
Outline: (§2)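 Male Dunkin-Hartley guinea pigs (300-350 g); whole proximal ileal segments (~3 cm) held under 1.0 g tension in Krebs-Henseleit, 95% O2/5% CO2, 37 °C. Bath contained 1 µM atropine, ketanserin and pyrilamine. Contraction evoked by 100 nM substance P; agonist added 5 min before; selective 5-HT7 antagonist at 0.1-3 µM; isometric tension relaxation, noncumulative curves.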

[8] = biological target: T2, 5-hydroxytryptamine receptor 7; experiment: Antagonist activity at 5HT7 receptor assessed as inhibition of 4-(2-Diphenyl)-N-(4-pyridinylmethyl)-1-piperazinehexanamide mediated relaxation of substance P-induced Dunkin-Hartley guinea pig ileum contraction; format: functional, tissue-based; conditions: read-out: pA2 (converted); outline: as §2
[9] = biological target: T2, 5-hydroxytryptamine receptor 7; experiment: Antagonist activity at 5HT7 receptor assessed as inhibition of 2-[6-[4-(2-Diphenyl)-1-piperazinyl]-1-oxohexyl]-1,2,3,4-tetrahydroisoquinoline mediated relaxation of substance P-induced Dunkin-Hartley guinea pig ileum contraction; format: functional, tissue-based; conditions: read-out: pA2 (converted); outline: as §2
[10] = Elimination half life in CD1 albino mouse brain at 10 mg/kg, ip; format: ADME, organism-based; design: dose 10 mg/kg, route intraperitoneal; conditions: read-out: beta t1/2
Outline: (§3)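 Male CD1 albino mice (25-30 g), 10 mg/kg i.p., 3 mice per time point. Brains were removed, blotted, frozen, homogenized in water (1 g/10 mL) and extracted twice with hexane/isoamyl alcohol. Parent and 1-arylpiperazine metabolite were measured by RP-HPLC-UV at 230 nm. LLOQ about 0.1 µg/g; no residual-blood correction. Cmax read directly, AUC by linear trapezoidal rule, t1/2 by noncompartmental analysis.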

[11] = Cmax in CD1 albino mouse brain at 10 mg/kg, ip after 120 mins; format: ADME, organism-based; design: dose 10 mg/kg, route intraperitoneal; outline: as §3
Mus musculus [12] = experiment: AUC in CD1 albino mouse brain at 10 mg/kg, ip; format: ADME, organism-based; design: dose 10 mg/kg, route intraperitoneal; conditions: in vivo; outline: as §3
[13] = Cmax in CD1 albino mouse brain at 10 mg/kg, ip after 60 mins; format: ADME, organism-based; design: dose 10 mg/kg, route intraperitoneal; outline: as §3
[14] = biological target: 5-hydroxytryptamine receptor 7 (Cavia porcellus) (UniProt P50407); experiment: Agonist activity at 5HT7 receptor assessed as relaxation of substance P-induced Dunkin-Hartley guinea pig ileum contraction at 1 mM; format: functional, tissue-based
Outline: (§4)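 Guinea pig ileum was contracted by 100 nM substance P in Krebs-Henseleit with atropine, ketanserin and pyrilamine (1 µM each). Agonist tests were repeated after 5-HT7 desensitization: 60 min equilibration with 3 µM 5-CT, bath changed every 15 min. Relaxation was scored at single test concentrations as % reduction in contraction height.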

[15] = biological target: 5-hydroxytryptamine receptor 7 (Cavia porcellus) (UniProt P50407); experiment: Agonist activity at 5HT7 receptor assessed as relaxation of substance P-induced Dunkin-Hartley guinea pig ileum contraction at 2 mM; format: functional, tissue-based; outline: as §4
[16] = biological target: 5-hydroxytryptamine receptor 7 (Cavia porcellus) (UniProt P50407); experiment: Agonist activity at 5HT7 receptor assessed as relaxation of substance P-induced Dunkin-Hartley guinea pig ileum contraction at 3 mM; format: functional, tissue-based; outline: as §4
[17] = biological target: 5-hydroxytryptamine receptor 7 (Rattus norvegicus) (UniProt P32305); experiment: Displacement of [3H]LSD from rat cloned 5HT7 receptor expressed in HEK293 cells at […]; format: cell-based
Sequence of 5-hydroxytryptamine receptor 7 (Rattus norvegicus) (P32305 whole entry): as the sequence (P32305 whole entry) above

[18] = Cmax in CD1 albino mouse brain at 10 mg/kg, ip after 30 mins; format: ADME, organism-based; design: dose 10 mg/kg, route intraperitoneal
Outline: (§5)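 Male CD1 mice (25-30 g) received 10 mg/kg ip, with 3 mice per time point. Heparinized trunk blood gave plasma; brain was homogenized in water (1 g/10 mL). Samples were extracted with hexane/isoamyl alcohol and assayed by RP-HPLC-UV at 230 nm with an internal standard. Quantification limits were 0.1 µg/mL plasma and 0.1 µg/g brain. Cmax and its time were read from the data.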

[19] = Cmax in CD1 albino mouse plasma at 10 mg/kg, ip after 15 mins
[20] = Plasma concentration in CD1 albino mouse at 10 mg/kg, ip after 1 hr; format: ADME, organism-based; design: dose 10 mg/kg, route intraperitoneal; outline: as §5
[21] = Cmax in CD1 albino mouse plasma at 10 mg/kg, ip after 30 mins; format: ADME, organism-based; design: dose 10 mg/kg, route intraperitoneal; outline: as §5
[22] = Elimination half life in CD1 albino mouse plasma at 10 mg/kg, ip; conditions: read-out: beta t1/2
Mus musculus [23] = experiment: Volume of distribution in CD1 albino mouse plasma at 10 mg/kg, ip; conditions: in vivo
Mus musculus [24] = species on record: Mus musculus; experiment: Ratio of plasma AUC to brain AUC in CD1 albino mouse; format: ADME, organism-based; conditions: in vivo
Outline: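 Male CD1 mice (25-30 g) were dosed at 10 mg/kg ip, 3 per time point. Trunk blood plasma and brain homogenate were extracted with hexane/isoamyl alcohol and analysed by RP-HPLC-UV at 230 nm. Quantification limit was ~0.1 µg/mL or µg/g. AUC was calculated by the linear trapezoidal rule, noncompartmental, extrapolated to infinity where possible.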

Ki [1] [nM]	Ki [2] [nM]	Ki (D(2) dopamine receptor) [nM]	SMILES	also measured
139	215	9.2	CC(C)c1ccccc1N1CCN(CCCCCC(=O)NCc2ccccc2)CC1	–
53	8.6	20	CC(C)c1ccccc1N1CCN(CCCCCC(=O)NCc2ccc(C#N)cc2)CC1	–
95	3.81	362	O=C(CCCCCN1CCN(c2ccccc2-c2ccccc2)CC1)N1CCc2ccccc2C1	Selectivity ratio [3]: 95; Selectivity ratio [4]: 25; Activity [5]: 89%; EC50 [6]: 490 nM
12	22	33	CSc1ccccc1N1CCN(CCCCCC(=O)NCc2ccccc2)CC1	–
40	31	22	COc1ccccc1N1CCN(CCCCCC(=O)N2CCc3ccccc3C2)CC1	–
325	5.1	21	CC(C)c1ccccc1N1CCN(CCCCCC(=O)NCc2ccncc2)CC1	–
–	–	–	CC1CCN(CC[C@H]2CCCN2S(=O)(=O)c2cccc(O)c2)CC1	Kb [7]: 20.4 nM; Kb [8]: 11 nM; Kb [9]: 15.8 nM
2.04	32.9	40	CSc1ccccc1N1CCN(CCCCCC(=O)N2CCc3ccccc3C2)CC1	–
29	71	91	COc1ccccc1N1CCN(CCCCCC(=O)NCc2ccc(OS(C)(=O)=O)cc2)CC1	–
19	389	501	COc1ccccc1N1CCN(CCCCCC(=O)NCc2ccncc2)CC1	–
–	–	–	c1ccc(-c2ccccc2N2CCNCC2)cc1	half-life [10]: 1.45 h; Cmax [11]: 410 ng/g; AUC (Mus musculus [12]): 94 µg/min/mL
43	296	311	COc1ccccc1N1CCN(CCCCCC(=O)NCc2ccc(C#N)cc2)CC1	–
3.2	179	730	COc1ccccc1N1CCN(CCCCCC(=O)N2Cc3ccccc3C2)CC1	–
106	5.7	723	CS(=O)(=O)Oc1ccc(CNC(=O)CCCCCN2CCN(c3ccccc3-c3ccccc3)CC2)cc1	–
124	8.3	93	O=C(CCCCCN1CCN(c2ccccc2-c2ccccc2)CC1)N1Cc2ccccc2C1	–
70	0.98	185	O=C(CCCCCN1CCN(c2ccccc2-c2ccccc2)CC1)NCc1ccncc1	Selectivity ratio [3]: 95; Selectivity ratio [4]: 25; Activity [5]: 87%; EC50 [6]: 310 nM
–	–	–	CSc1ccccc1N1CCNCC1	Cmax [13]: 500 ng/g; half-life [10]: 1 h; AUC (Mus musculus [12]): 85 µg/min/mL
3.7	6	1.3	CC(C)c1ccccc1N1CCN(CCCCCC(=O)N2CCc3ccccc3C2)CC1	–
57	76	7.8	CC(C)c1ccccc1N1CCN(CCCCCC(=O)NCc2ccc(OS(C)(=O)=O)cc2)CC1	–
94	9	5.3	CSc1ccccc1N1CCN(CCCCCC(=O)NCc2ccc(C#N)cc2)CC1	–
8.2	34.8	64	CSc1ccccc1N1CCN(CCCCCC(=O)NCc2ccncc2)CC1	–
161	–	503	O=C(CCCCCN1CCN(c2ccccc2-c2ccccc2)CC1)NCc1ccccc1	Activity [14]: inactive; Activity [15]: Active; Activity [16]: Active; EC50 [6]: 4500 nM; Activity [17]: 62%
–	–	–	CSc1ccccc1N1CCN(CCCCCC(=O)NC2CCCc3ccccc32)CC1 (stereo not given)	Cmax [18]: 580 ng/g; Cmax [19]: 310 ng/mL; half-life [10]: 0.333 h; concentration at 1 h [20]: < 100 ng/mL
22	54	65	CC(C)c1ccccc1N1CCN(CCCCCC(=O)N2Cc3ccccc3C2)CC1	–
–	–	–	NCCc1c[nH]c2ccc(C(N)=O)cc12	Activity [5]: 100%
–	0.58	142	N#Cc1ccc(CNC(=O)CCCCCN2CCN(c3ccccc3-c3ccccc3)CC2)cc1	Cmax [18]: 540 ng/g; Cmax [21]: 760 ng/mL; half-life [22]: 1.08 h; Vd (Mus musculus [23]): 11 L/kg; half-life [10]: 1.15 h; Activity [5]: 82%; Ratio AUC (Mus musculus [24]): 0.7; EC50 [6]: 600 nM
10.3	148	30	CSc1ccccc1N1CCN(CCCCCC(=O)NCc2ccc(OS(C)(=O)=O)cc2)CC1	–
1.07	42	96	CSc1ccccc1N1CCN(CCCCCC(=O)N2Cc3ccccc3C2)CC1	–
13	224	226	COc1ccccc1N1CCN(CCCCCC(=O)NCc2ccccc2)CC1	–
